Measured values: ChEMBL document CHEMBL4177578, “Synthesis, pharmacological activities and molecular docking studies of pyrazolyltriazoles as anti-bacterial and anti-inflammatory agents” (Bioorg Med Chem, 2017)
The source made the active and inactive calls. No cut-off for these calls is given here.

Key:
Type in all cases: functional
[1] = Anti-inflammatory activity at 100 ug/ml using bovine serum albumin and egg albumin proteins incubated at 37 degC for 20 mins and then heated to 95 degC for 20 mins by UV-visible Spectrophotometry based protein denaturation method
Procedure, shortened: (§1)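 Albumin (bovine serum or egg) at 1% in 50 mM sodium phosphate buffer pH 6.4. Mixture is 0.1 ml test sample (1 mg/ml) plus 0.2 ml albumin, made to 5 ml with buffer. Held 37 °C for 20 min, then 95 °C for 20 min. Cooled to room temperature, turbidity read at 660 nm. % inhibition = (Abs control − Abs sample)/Abs control × 100. Triplicate, averaged.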

[2] = Anti-inflammatory activity using bovine serum albumin and egg albumin proteins incubated at 37 degC for 20 mins and then heated to 95 degC for 20 mins by UV-visible Spectrophotometry based protein denaturation method; procedure, shortened: as §1
Salmonella paratyphi [3] = experiment: Antimicrobial activity against Salmonella paratyphi incubated for 12 to 16 hrs by tube dilution method; conditions: Salmonella enterica subsp. enterica serovar Paratyphi A
Procedure, shortened: (§2)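 Broth tube dilution, two-fold serial dilutions from 500 to 1.9 µg/mL plus a drug-free control tube. Each tube inoculated with 1 mL culture at OD 0.2 (~McFarland standard), 37 °C for 12-16 h. Turbidity compared with the control tube. MIC is the lowest concentration giving complete growth inhibition.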

Micrococcus luteus [4] = experiment: Antimicrobial activity against Micrococcus luteus at 1 mg/ml incubated for 20 to 30 mins followed by incubation for 24 hrs at 37 degC by agar plate method
Procedure, shortened: (§3)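 Agar well diffusion on nutrient agar. Plates swabbed with 60 µL inoculum; 8 mm wells loaded with 100 µL of compound at 1.0 mg/mL. Held 20–30 min at 4 °C for diffusion, then 24 h at 37 °C. Inhibition zone diameter read in mm. Triplicate.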

Salmonella typhi [5] = experiment: Antimicrobial activity against Salmonella typhi incubated for 12 to 16 hrs followed by plating in nutrient agar by tube dilution method; conditions: Salmonella enterica subsp. enterica serovar Typhi
Procedure, shortened: (§4)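 After 12-16 h at 37 °C in tube dilution (500 to 1.9 µg/mL; 1 mL inoculum at OD 0.2), the culture from each tube was plated on nutrient agar. MBC is the concentration at which cells are completely killed.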

Salmonella paratyphi [6] = experiment: Antimicrobial activity against Salmonella paratyphi at 1 mg/ml incubated for 20 to 30 mins followed by incubation for 24 hrs at 37 degC by agar plate method; conditions: Salmonella enterica subsp. enterica serovar Paratyphi A
Procedure, shortened: (§5)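 Agar well diffusion on nutrient agar. Plates swabbed with 60 µL inoculum, 8 mm wells loaded with 100 µL sample at 1.0 mg/mL, streptomycin standard and control in separate wells. Plates held 20–30 min at 4 °C for diffusion, then 24 h at 37 °C. Zone diameter read in mm; triplicate.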

Salmonella typhi [7] = experiment: Antimicrobial activity against Salmonella typhi at 1 mg/ml incubated for 20 to 30 mins followed by incubation for 24 hrs at 37 degC by agar plate method; conditions: Salmonella enterica subsp. enterica serovar Typhi; procedure, shortened: as §5
Salmonella paratyphi [8] = experiment: Antimicrobial activity against Salmonella paratyphi incubated for 12 to 16 hrs followed by plating in nutrient agar by tube dilution method; conditions: Salmonella enterica subsp. enterica serovar Paratyphi A; procedure, shortened: as §4
Salmonella typhi [9] = experiment: Antimicrobial activity against Salmonella typhi incubated for 12 to 16 hrs by tube dilution method; conditions: Salmonella enterica subsp. enterica serovar Typhi; procedure, shortened: as §2
Micrococcus luteus [10] = experiment: Antimicrobial activity against Micrococcus luteus incubated for 12 to 16 hrs by tube dilution method
Procedure, shortened: (§6)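 Tube dilution, serial from 500 to 1.9 µg/mL, plus drug-free control tube. Each tube inoculated with 1 mL culture at OD 0.2, incubated 37 °C for 12–16 h. MIC is the lowest concentration with no growth by turbidity. MBC is found by plating each tube on nutrient agar: the lowest concentration at which all cells are killed.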

Staphylococcus aureus = experiment: Antimicrobial activity against Staphylococcus aureus at 1 mg/ml incubated for 20 to 30 mins followed by incubation for 24 hrs at 37 degC by agar plate method; procedure, shortened: as §3
[11] = Anti-inflammatory activity at 50 ug/ml using bovine serum albumin and egg albumin proteins incubated at 37 degC for 20 mins and then heated to 95 degC for 20 mins by UV-visible Spectrophotometry based protein denaturation method; procedure, shortened: as §1
Micrococcus luteus [12] = experiment: Antimicrobial activity against Micrococcus luteus incubated for 12 to 16 hrs followed by plating in nutrient agar by tube dilution method; procedure, shortened: as §6

## Cc1ccc(-n2cc(CN=[N+]=[N-])c(-c3ccccc3)n2)cc1C
[1]
  inhibition: inactive
[2]
  IC50: Not Active
Salmonella paratyphi [3]
  MIC: inactive
Micrococcus luteus [4]
  diameter of the inhibition zone (DIZ): inactive
Salmonella typhi [5]
  MBC: inactive
Salmonella paratyphi [6]
  diameter of the inhibition zone (DIZ): inactive
Salmonella typhi [7]
  diameter of the inhibition zone (DIZ): inactive
Salmonella paratyphi [8]
  MBC: inactive
Salmonella typhi [9]
  MIC: inactive
Micrococcus luteus [10]
  MIC: inactive
Staphylococcus aureus
  diameter of the inhibition zone (DIZ): inactive
[11]
  inhibition: inactive
Micrococcus luteus [12]
  MBC: inactive

## COc1ccc(-c2nn(-c3ccccc3)cc2Cn2cc(-c3ccccc3)nn2)cc1
[1]
  inhibition: inactive
[2]
  IC50: Not Active
Salmonella paratyphi [3]
  MIC: inactive
Micrococcus luteus [4]
  diameter of the inhibition zone (DIZ): inactive
Salmonella typhi [5]
  MBC: inactive
Salmonella paratyphi [6]
  diameter of the inhibition zone (DIZ): inactive
Salmonella typhi [7]
  diameter of the inhibition zone (DIZ): inactive
Salmonella paratyphi [8]
  MBC: inactive
Salmonella typhi [9]
  MIC: inactive
Micrococcus luteus [10]
  MIC: inactive
Staphylococcus aureus
  diameter of the inhibition zone (DIZ): inactive
[11]
  inhibition: inactive
Micrococcus luteus [12]
  MBC: inactive

## [N-]=[N+]=NCc1cn(-c2ccc(Cl)cc2)nc1-c1ccccc1
[1]
  inhibition: inactive
[2]
  IC50: Not Active
Salmonella paratyphi [3]
  MIC: inactive
Micrococcus luteus [4]
  diameter of the inhibition zone (DIZ): inactive
Salmonella typhi [5]
  MBC: inactive
Salmonella paratyphi [6]
  diameter of the inhibition zone (DIZ): inactive
Salmonella typhi [7]
  diameter of the inhibition zone (DIZ): inactive
Salmonella paratyphi [8]
  MBC: inactive
Salmonella typhi [9]
  MIC: inactive
Micrococcus luteus [10]
  MIC: inactive
Staphylococcus aureus
  diameter of the inhibition zone (DIZ): inactive
[11]
  inhibition: inactive
Micrococcus luteus [12]
  MBC: inactive

## CN(C)c1ccc(-c2cn(Cc3cn(-c4ccccc4)nc3-c3ccccc3)nn2)cc1
[1]
  inhibition: inactive
[2]
  IC50: Not Active
Salmonella paratyphi [3]
  MIC: inactive
Micrococcus luteus [4]
  diameter of the inhibition zone (DIZ): inactive
Salmonella typhi [5]
  MBC: inactive
Salmonella paratyphi [6]
  diameter of the inhibition zone (DIZ): inactive
Salmonella typhi [7]
  diameter of the inhibition zone (DIZ): inactive
Salmonella paratyphi [8]
  MBC: inactive
Salmonella typhi [9]
  MIC: inactive
Micrococcus luteus [10]
  MIC: inactive
Staphylococcus aureus
  diameter of the inhibition zone (DIZ): inactive
[11]
  inhibition: inactive
Micrococcus luteus [12]
  MBC: inactive

## COc1ccc(-c2cn(Cc3cn(-c4ccccc4)nc3-c3ccccc3)nn2)c(C)c1
[1]
  inhibition: inactive
[2]
  IC50: Not Active
Salmonella paratyphi [3]
  MIC: inactive
Micrococcus luteus [4]
  diameter of the inhibition zone (DIZ): inactive
Salmonella typhi [5]
  MBC: inactive
Salmonella paratyphi [6]
  diameter of the inhibition zone (DIZ): inactive
Salmonella typhi [7]
  diameter of the inhibition zone (DIZ): inactive
Salmonella paratyphi [8]
  MBC: inactive
Salmonella typhi [9]
  MIC: inactive
Micrococcus luteus [10]
  MIC: inactive
Staphylococcus aureus
  diameter of the inhibition zone (DIZ): inactive
[11]
  inhibition: inactive
Micrococcus luteus [12]
  MBC: inactive

## FC(F)(F)c1ccc(-c2cn(Cc3cn(-c4ccccc4)nc3-c3ccccc3)nn2)c(C(F)(F)F)c1
[1]
  inhibition: inactive
[2]
  IC50: Not Active
Salmonella paratyphi [3]
  MIC: inactive
Micrococcus luteus [4]
  diameter of the inhibition zone (DIZ): inactive
Salmonella typhi [5]
  MBC: inactive
Salmonella paratyphi [6]
  diameter of the inhibition zone (DIZ): inactive
Salmonella typhi [7]
  diameter of the inhibition zone (DIZ): inactive
Salmonella paratyphi [8]
  MBC: inactive
Salmonella typhi [9]
  MIC: inactive
Micrococcus luteus [10]
  MIC: inactive
Staphylococcus aureus
  diameter of the inhibition zone (DIZ): inactive
[11]
  inhibition: inactive
Micrococcus luteus [12]
  MBC: inactive

## Clc1ccc(-n2cc(Cn3cc(-c4ccccc4)nn3)c(-c3ccccc3)n2)cc1
[1]
  inhibition: inactive
[2]
  IC50: Not Active
Salmonella paratyphi [3]
  MIC: inactive
Micrococcus luteus [4]
  diameter of the inhibition zone (DIZ): inactive
Salmonella typhi [5]
  MBC: inactive
Salmonella paratyphi [6]
  diameter of the inhibition zone (DIZ): inactive
Salmonella typhi [7]
  diameter of the inhibition zone (DIZ): inactive
Salmonella paratyphi [8]
  MBC: inactive
Salmonella typhi [9]
  MIC: inactive
Micrococcus luteus [10]
  MIC: inactive
Staphylococcus aureus
  diameter of the inhibition zone (DIZ): inactive
[11]
  inhibition: inactive
Micrococcus luteus [12]
  MBC: inactive

## CCOC(=O)c1nnn(Cc2cn(-c3ccccc3)nc2-c2ccc(Cl)cc2)c1C(=O)OCC
[1]
  inhibition: inactive
[2]
  IC50: Not Active
Salmonella paratyphi [3]
  MIC: inactive
Micrococcus luteus [4]
  diameter of the inhibition zone (DIZ): inactive
Salmonella typhi [5]
  MBC: inactive
Salmonella paratyphi [6]
  diameter of the inhibition zone (DIZ): inactive
Salmonella typhi [7]
  diameter of the inhibition zone (DIZ): inactive
Salmonella paratyphi [8]
  MBC: inactive
Salmonella typhi [9]
  MIC: inactive
Micrococcus luteus [10]
  MIC: inactive
Staphylococcus aureus
  diameter of the inhibition zone (DIZ): inactive
[11]
  inhibition: inactive
Micrococcus luteus [12]
  MBC: inactive

## Clc1ccc(-c2cn(Cc3cn(-c4ccccc4)nc3-c3ccccc3)nn2)cc1
[1]
  inhibition: inactive
[2]
  IC50: Not Active
Salmonella paratyphi [3]
  MIC: inactive
Micrococcus luteus [4]
  diameter of the inhibition zone (DIZ): inactive
Salmonella typhi [5]
  MBC: inactive
Salmonella paratyphi [6]
  diameter of the inhibition zone (DIZ): inactive
Salmonella typhi [7]
  diameter of the inhibition zone (DIZ): inactive
Salmonella paratyphi [8]
  MBC: inactive
Salmonella typhi [9]
  MIC: inactive
Micrococcus luteus [10]
  MIC: inactive
Staphylococcus aureus
  diameter of the inhibition zone (DIZ): inactive
[11]
  inhibition: inactive
Micrococcus luteus [12]
  MBC: inactive

## Cc1ccc(-c2nn(-c3ccccc3)cc2CN=[N+]=[N-])cc1
[1]
  inhibition: inactive
[2]
  IC50: Not Active
Salmonella paratyphi [3]
  MIC: inactive
Micrococcus luteus [4]
  diameter of the inhibition zone (DIZ): inactive
Salmonella typhi [5]
  MBC: inactive
Salmonella paratyphi [6]
  diameter of the inhibition zone (DIZ): inactive
Salmonella typhi [7]
  diameter of the inhibition zone (DIZ): inactive
Salmonella paratyphi [8]
  MBC: inactive
Salmonella typhi [9]
  MIC: inactive
Micrococcus luteus [10]
  MIC: inactive
Staphylococcus aureus
  diameter of the inhibition zone (DIZ): inactive
[11]
  inhibition: inactive
Micrococcus luteus [12]
  MBC: inactive

## Clc1ccc(-c2nn(-c3ccccc3)cc2Cn2cc(-c3ccccc3)nn2)cc1
[1]
  inhibition: inactive
[2]
  IC50: Not Active
Salmonella paratyphi [3]
  MIC: inactive
Micrococcus luteus [4]
  diameter of the inhibition zone (DIZ): inactive
Salmonella typhi [5]
  MBC: inactive
Salmonella paratyphi [6]
  diameter of the inhibition zone (DIZ): inactive
Salmonella typhi [7]
  diameter of the inhibition zone (DIZ): inactive
Salmonella paratyphi [8]
  MBC: inactive
Salmonella typhi [9]
  MIC: inactive
Micrococcus luteus [10]
  MIC: inactive
Staphylococcus aureus
  diameter of the inhibition zone (DIZ): inactive
[11]
  inhibition: inactive
Micrococcus luteus [12]
  MBC: inactive

## COC(=O)c1nnn(Cc2cn(-c3ccccc3)nc2-c2ccccc2)c1C(=O)OC
[1]
  inhibition: inactive
[2]
  IC50: Not Active
Salmonella paratyphi [3]
  MIC: inactive
Micrococcus luteus [4]
  diameter of the inhibition zone (DIZ): inactive
Salmonella typhi [5]
  MBC: inactive
Salmonella paratyphi [6]
  diameter of the inhibition zone (DIZ): inactive
Salmonella typhi [7]
  diameter of the inhibition zone (DIZ): inactive
Salmonella paratyphi [8]
  MBC: inactive
Salmonella typhi [9]
  MIC: inactive
Micrococcus luteus [10]
  MIC: inactive
Staphylococcus aureus
  diameter of the inhibition zone (DIZ): inactive
[11]
  inhibition: inactive
Micrococcus luteus [12]
  MBC: inactive

## COC(=O)c1nnn(Cc2cn(-c3ccc(C)cc3)nc2-c2ccccc2)c1C(=O)OC
[1]
  inhibition: inactive
[2]
  IC50: Not Active
Salmonella paratyphi [3]
  MIC: inactive
Micrococcus luteus [4]
  diameter of the inhibition zone (DIZ): inactive
Salmonella typhi [5]
  MBC: inactive
Salmonella paratyphi [6]
  diameter of the inhibition zone (DIZ): inactive
Salmonella typhi [7]
  diameter of the inhibition zone (DIZ): inactive
Salmonella paratyphi [8]
  MBC: inactive
Salmonella typhi [9]
  MIC: inactive
Micrococcus luteus [10]
  MIC: inactive
Staphylococcus aureus
  diameter of the inhibition zone (DIZ): inactive
[11]
  inhibition: inactive
Micrococcus luteus [12]
  MBC: inactive

## COC(=O)c1nnn(Cc2cn(-c3ccc(Cl)cc3)nc2-c2ccccc2)c1C(=O)OC
[1]
  inhibition: inactive
[2]
  IC50: Not Active
Salmonella paratyphi [3]
  MIC: inactive
Micrococcus luteus [4]
  diameter of the inhibition zone (DIZ): inactive
Salmonella typhi [5]
  MBC: inactive
Salmonella paratyphi [6]
  diameter of the inhibition zone (DIZ): inactive
Salmonella typhi [7]
  diameter of the inhibition zone (DIZ): inactive
Salmonella paratyphi [8]
  MBC: inactive
Salmonella typhi [9]
  MIC: inactive
Micrococcus luteus [10]
  MIC: inactive
Staphylococcus aureus
  diameter of the inhibition zone (DIZ): inactive
[11]
  inhibition: inactive
Micrococcus luteus [12]
  MBC: inactive
